Assay results as given in ChEMBL document CHEMBL1240369, “Antiviral efficacy of the novel compound BIT225 against HIV-1 release from human macrophages” (Antimicrob Agents Chemother, 2010).
The source made the active and inactive calls. No cut-off for these calls is given here.

Target: Protease (Human immunodeficiency virus 1) (UniProt Q9YQ12)
Assay: Inhibition of HIV1 protease assessed as substrate cleavage by cell free assay
How it was run: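 Cell-free fluorometric protease assay: compound (1–100 μM) was premixed with 2 μM quenched HIV-1 protease substrate 1. Background fluorescence (ex 340/em 490 nm) was read every 5 s for 5 min. HIV-1 protease was then added at 1.5% and cleavage followed for a further 5 min. LPV and EFV served as controls.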

Chain of Protease (Human immunodeficiency virus 1) (Q9YQ12 as listed by the source): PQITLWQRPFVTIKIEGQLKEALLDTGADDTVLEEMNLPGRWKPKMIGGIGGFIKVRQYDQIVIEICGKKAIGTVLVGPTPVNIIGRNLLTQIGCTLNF

Activity	Structure (SMILES)
inactive	O=C1Nc2ccc(Cl)cc2[C@@](C#CC2CC2)(C(F)(F)F)O1
Active	Cc1cccc(C)c1OCC(=O)N[C@@H](Cc1ccccc1)[C@@H](O)C[C@H](Cc1ccccc1)NC(=O)[C@H](C(C)C)N1CCCNC1=O
